According to ChEMBL document CHEMBL2163282, “Discovery and characterization of AZD9272 and AZD6538-Two novel mGluR5 negative allosteric modulators selected for clinical development” (Bioorg Med Chem Lett, 2012):
Converted amounts (≈) assume the structure as drawn. The source made the active and inactive calls. The calls are words filed in the database; no cut-off is given here.

Legend:
[1] = molecular target: T1, Metabotropic glutamate receptor 5 (Homo sapiens, UniProt P41594); test: Negative allosteric modulation of human recombinant mGluR5 expressed in HEK293 cells expressing GLAST assessed as inhibition of DHPG-induced intracellular Ca2+ level after 30 mins by FLIPR assay
[2] = molecular target: T1, Metabotropic glutamate receptor 5; test: Binding affinity to human mGluR5 expressed in HEK293 cell membranes expressing GLAST assessed as per mg of protein after 1 hr by scintillation counter; conditions: tested as the 3H-labelled form
[3] = molecular target: T1, Metabotropic glutamate receptor 5; test: Binding affinity to human mGluR5 expressed in HEK293 cell membranes expressing GLAST assessed as per mg of protein after 1 hr by scintillation counter in absence of MPEP; conditions: tested as the 3H-labelled form
Procedure, shortened: (§1)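 [3H]AZD9272 equilibrium saturation binding on membranes from human mGluR5-GHEK cells (HEK293 stably expressing glutamate/aspartate transporter), run without MPEP or with 10 or 20 nM MPEP; filtration termination; Kd and Bmax (pmol/mg protein) derived per assay, three separate assays.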

[4] = molecular target: T1, Metabotropic glutamate receptor 5; test: Binding affinity to human mGluR5 expressed in HEK293 cell membranes expressing GLAST assessed as per mg of protein after 1 hr by scintillation counter in presence of 10 nM MPEP; conditions: tested as the 3H-labelled form; procedure, shortened: as §1
[5] = Tmax in Sprague-Dawley rat at 3 umol/kg, po; format: ADME, organism-based; conditions: in vivo
Procedure, shortened: (§2)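 Male rats (n = 3) received a single oral dose of 3 µmol/kg. Vehicle was Polyvidon K30 1.7 mg/ml, sodium lauryl sulphate 0.34 mg/ml and glycerin 25.0 mg/ml in water. Plasma levels were measured by liquid–liquid extraction and reversed-phase LC-MS/MS (APCI or ESI).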

[6] = AUC in Sprague-Dawley rat at 3 umol/kg, po; format: ADME, organism-based; conditions: plasma; procedure, shortened: as §2
[7] = Oral bioavailability in Sprague-Dawley rat at 3 umol/kg; format: ADME, organism-based; conditions: in vivo; procedure, shortened: as §2
[8] = Ratio of drug level in brain to plasma of Sprague-Dawley rat at 3 umol/kg, po; format: ADME; conditions: read-out: BPR
Procedure, shortened: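 Rats were given an oral dose of 3 µmol/kg. Total brain exposure was compared with plasma exposure to give a brain-to-plasma ratio.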

[9] = molecular target: Metabotropic glutamate receptor 5 (Rattus norvegicus) (UniProt P31424); test: Binding affinity to mGluR5 in Sprague-Dawley rat striatum assessed per mg of protein after 60 mins by autoradiographic analysis; conditions: tested as the 3H-labelled form
Metabotropic glutamate receptor 5 (Rattus norvegicus), sequence (P31424 21-1203 limits assumed): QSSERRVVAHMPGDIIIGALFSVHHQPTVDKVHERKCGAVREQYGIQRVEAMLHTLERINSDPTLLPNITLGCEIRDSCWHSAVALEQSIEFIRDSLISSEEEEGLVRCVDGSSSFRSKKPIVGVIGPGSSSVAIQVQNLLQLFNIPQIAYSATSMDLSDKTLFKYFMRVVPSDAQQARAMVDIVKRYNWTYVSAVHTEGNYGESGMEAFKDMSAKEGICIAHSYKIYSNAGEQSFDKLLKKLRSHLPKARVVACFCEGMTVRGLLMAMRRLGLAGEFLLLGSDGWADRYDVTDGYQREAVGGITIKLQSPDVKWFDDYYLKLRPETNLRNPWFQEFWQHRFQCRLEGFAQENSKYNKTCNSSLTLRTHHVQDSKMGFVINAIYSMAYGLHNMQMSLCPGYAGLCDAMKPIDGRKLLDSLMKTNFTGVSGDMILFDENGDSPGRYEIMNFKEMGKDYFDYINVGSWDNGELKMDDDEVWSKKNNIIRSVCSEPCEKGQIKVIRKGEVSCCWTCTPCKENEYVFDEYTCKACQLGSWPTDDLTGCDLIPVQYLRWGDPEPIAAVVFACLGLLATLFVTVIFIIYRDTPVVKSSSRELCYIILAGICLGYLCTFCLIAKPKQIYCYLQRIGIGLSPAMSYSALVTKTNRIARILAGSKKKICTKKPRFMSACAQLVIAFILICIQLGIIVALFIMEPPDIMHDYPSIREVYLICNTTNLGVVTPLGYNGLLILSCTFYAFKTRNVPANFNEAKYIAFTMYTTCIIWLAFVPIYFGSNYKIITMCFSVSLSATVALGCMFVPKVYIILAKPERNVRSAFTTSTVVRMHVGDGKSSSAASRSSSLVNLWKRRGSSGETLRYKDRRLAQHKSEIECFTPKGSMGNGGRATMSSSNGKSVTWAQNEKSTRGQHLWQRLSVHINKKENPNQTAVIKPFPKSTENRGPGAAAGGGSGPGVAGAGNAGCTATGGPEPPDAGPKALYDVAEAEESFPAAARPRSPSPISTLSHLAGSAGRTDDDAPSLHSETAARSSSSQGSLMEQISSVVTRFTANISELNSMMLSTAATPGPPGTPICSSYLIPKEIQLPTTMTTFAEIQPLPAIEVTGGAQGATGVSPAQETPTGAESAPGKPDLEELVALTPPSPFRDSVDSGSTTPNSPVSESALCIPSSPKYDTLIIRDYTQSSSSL

[10] = molecular target: Metabotropic glutamate receptor 7 (Homo sapiens) (UniProt Q14831); test: Positive allosteric modulation of mGluR7 assessed as effect on intracellular Ca2+ level up to 30 uM by cell based FLIPR assay; format: functional
Procedure, shortened: (§3)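 Each of the seven other mGluR subtypes was tested at concentrations up to 30 µM. Agonist, antagonist and positive allosteric modulator modes were each assessed. Read-out was the change in intracellular Ca2+ on FLIPR.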

[11] = molecular target: Metabotropic glutamate receptor 6 (Homo sapiens) (UniProt O15303); test: Positive allosteric modulation of mGluR6 assessed as effect on intracellular Ca2+ level up to 30 uM by cell based FLIPR assay; format: functional; procedure, shortened: as §3
Metabotropic glutamate receptor 6 (Homo sapiens), sequence (O15303 whole entry): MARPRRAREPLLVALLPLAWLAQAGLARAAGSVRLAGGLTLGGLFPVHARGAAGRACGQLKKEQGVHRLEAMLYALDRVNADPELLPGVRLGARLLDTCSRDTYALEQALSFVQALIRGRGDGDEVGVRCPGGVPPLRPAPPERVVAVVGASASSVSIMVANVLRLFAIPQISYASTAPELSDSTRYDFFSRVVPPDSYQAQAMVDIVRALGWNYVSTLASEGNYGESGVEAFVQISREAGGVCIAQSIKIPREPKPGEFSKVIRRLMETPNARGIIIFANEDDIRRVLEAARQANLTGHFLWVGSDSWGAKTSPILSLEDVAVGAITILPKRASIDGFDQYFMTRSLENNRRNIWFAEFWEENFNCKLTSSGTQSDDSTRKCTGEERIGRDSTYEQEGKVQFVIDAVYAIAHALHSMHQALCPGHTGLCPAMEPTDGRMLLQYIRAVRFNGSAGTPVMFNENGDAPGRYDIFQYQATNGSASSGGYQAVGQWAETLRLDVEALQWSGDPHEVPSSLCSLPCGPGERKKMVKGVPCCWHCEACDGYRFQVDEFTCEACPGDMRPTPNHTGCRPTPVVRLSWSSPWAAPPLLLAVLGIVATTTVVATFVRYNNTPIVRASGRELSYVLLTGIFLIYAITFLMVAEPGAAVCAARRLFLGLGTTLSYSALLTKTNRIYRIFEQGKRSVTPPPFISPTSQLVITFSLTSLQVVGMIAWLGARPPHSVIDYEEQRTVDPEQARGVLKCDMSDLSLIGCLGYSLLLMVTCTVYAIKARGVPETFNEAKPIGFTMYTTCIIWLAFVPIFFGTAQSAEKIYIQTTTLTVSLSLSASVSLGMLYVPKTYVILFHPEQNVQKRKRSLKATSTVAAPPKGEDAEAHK

[12] = molecular target: Metabotropic glutamate receptor 4 (Homo sapiens) (UniProt Q14833); test: Positive allosteric modulation of mGluR4 assessed as effect on intracellular Ca2+ level up to 30 uM by cell based FLIPR assay; format: functional; procedure, shortened: as §3
Metabotropic glutamate receptor 4 (Homo sapiens), sequence (Q14833 whole entry): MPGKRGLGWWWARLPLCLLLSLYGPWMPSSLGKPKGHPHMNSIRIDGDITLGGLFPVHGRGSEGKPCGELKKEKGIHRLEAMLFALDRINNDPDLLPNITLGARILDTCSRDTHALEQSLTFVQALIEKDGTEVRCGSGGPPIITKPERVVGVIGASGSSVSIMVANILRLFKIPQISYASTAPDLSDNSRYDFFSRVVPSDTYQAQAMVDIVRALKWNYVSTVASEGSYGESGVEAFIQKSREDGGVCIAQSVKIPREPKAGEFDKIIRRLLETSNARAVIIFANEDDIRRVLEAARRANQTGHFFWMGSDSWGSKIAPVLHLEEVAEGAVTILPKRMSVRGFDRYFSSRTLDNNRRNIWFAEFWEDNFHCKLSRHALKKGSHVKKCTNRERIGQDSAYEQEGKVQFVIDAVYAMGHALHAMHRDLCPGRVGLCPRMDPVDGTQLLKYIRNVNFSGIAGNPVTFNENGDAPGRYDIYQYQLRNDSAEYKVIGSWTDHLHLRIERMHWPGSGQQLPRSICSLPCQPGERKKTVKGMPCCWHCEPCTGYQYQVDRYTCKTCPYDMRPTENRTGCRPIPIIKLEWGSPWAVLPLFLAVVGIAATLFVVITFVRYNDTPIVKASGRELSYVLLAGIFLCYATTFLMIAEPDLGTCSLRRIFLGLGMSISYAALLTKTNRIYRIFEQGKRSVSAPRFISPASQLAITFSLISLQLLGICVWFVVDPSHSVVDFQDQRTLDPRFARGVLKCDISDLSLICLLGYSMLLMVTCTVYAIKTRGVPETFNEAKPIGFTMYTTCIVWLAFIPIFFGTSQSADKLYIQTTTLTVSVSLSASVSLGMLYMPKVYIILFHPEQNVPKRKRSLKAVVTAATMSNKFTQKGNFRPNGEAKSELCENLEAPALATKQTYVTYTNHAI

[13] = molecular target: Metabotropic glutamate receptor 3 (Homo sapiens) (UniProt Q14832); test: Antagonist activity at mGluR3 assessed as effect on intracellular Ca2+ level up to 30 uM by cell based FLIPR assay; format: functional; procedure, shortened: as §3
Metabotropic glutamate receptor 3 (Homo sapiens), sequence (Q14832 23-879 limits assumed): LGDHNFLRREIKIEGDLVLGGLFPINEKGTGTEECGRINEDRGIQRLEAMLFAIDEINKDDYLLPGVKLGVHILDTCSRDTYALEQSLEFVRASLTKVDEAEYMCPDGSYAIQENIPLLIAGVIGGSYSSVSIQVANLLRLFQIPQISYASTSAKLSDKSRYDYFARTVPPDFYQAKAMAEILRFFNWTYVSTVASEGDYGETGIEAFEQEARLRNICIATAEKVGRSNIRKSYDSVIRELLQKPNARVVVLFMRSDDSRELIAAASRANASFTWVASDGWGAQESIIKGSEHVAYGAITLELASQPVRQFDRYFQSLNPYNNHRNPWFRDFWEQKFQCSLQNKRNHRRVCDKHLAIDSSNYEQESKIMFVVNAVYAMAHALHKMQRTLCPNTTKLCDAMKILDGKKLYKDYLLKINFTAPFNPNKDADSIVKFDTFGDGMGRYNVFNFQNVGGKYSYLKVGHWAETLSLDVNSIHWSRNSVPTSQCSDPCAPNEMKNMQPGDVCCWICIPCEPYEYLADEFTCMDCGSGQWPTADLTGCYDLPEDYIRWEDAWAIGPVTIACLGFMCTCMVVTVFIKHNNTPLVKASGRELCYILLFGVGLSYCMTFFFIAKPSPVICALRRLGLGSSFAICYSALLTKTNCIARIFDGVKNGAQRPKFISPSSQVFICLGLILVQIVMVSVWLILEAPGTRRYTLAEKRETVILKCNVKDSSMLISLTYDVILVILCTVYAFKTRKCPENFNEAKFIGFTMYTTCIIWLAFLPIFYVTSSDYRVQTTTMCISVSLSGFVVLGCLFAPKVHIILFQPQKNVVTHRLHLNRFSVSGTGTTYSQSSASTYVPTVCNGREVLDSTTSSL

[14] = molecular target: Metabotropic glutamate receptor 1 (Homo sapiens) (UniProt Q13255); test: Antagonist activity at mGluR1 assessed as effect on intracellular Ca2+ level up to 30 uM by cell based FLIPR assay; format: functional; procedure, shortened: as §3
Metabotropic glutamate receptor 1 (Homo sapiens), sequence (Q13255 19-1194 limits assumed): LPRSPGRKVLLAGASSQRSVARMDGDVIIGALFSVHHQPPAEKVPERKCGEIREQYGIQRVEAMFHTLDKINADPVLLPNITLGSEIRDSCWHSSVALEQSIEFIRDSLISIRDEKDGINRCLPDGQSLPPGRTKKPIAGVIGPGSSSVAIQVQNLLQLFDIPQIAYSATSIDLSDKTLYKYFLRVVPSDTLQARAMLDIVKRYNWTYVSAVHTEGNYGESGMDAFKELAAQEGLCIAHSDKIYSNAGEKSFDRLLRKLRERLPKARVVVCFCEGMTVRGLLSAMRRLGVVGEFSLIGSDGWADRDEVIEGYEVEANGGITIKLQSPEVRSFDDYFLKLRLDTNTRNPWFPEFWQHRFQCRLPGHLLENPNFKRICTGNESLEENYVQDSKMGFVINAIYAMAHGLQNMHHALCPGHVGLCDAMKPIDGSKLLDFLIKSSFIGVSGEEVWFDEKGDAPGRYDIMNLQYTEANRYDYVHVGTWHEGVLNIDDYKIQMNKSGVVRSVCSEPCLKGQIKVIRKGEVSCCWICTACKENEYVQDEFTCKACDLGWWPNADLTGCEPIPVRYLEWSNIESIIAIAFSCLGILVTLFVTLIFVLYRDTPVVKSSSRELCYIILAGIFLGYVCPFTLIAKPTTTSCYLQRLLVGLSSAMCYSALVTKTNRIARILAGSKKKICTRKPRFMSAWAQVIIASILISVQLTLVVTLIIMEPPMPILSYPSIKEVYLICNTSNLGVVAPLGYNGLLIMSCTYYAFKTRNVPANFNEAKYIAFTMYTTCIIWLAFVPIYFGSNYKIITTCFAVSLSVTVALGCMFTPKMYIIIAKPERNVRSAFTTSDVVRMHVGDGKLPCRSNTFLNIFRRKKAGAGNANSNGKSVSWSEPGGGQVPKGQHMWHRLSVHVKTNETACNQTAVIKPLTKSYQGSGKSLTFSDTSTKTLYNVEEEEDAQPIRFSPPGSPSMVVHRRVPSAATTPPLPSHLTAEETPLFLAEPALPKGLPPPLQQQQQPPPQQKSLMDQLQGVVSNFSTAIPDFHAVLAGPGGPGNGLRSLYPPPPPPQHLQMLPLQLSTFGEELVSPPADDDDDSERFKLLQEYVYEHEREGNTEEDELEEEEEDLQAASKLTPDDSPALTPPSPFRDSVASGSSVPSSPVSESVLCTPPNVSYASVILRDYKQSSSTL

[15] = molecular target: Metabotropic glutamate receptor 4 (Homo sapiens) (UniProt Q14833); test: Agonist activity at mGluR4 assessed as effect on intracellular Ca2+ level up to 30 uM by cell based FLIPR assay; format: functional; procedure, shortened: as §3
[16] = molecular target: T1, Metabotropic glutamate receptor 5; test: Binding affinity to human mGluR5 expressed in HEK293 cell membranes expressing GLAST assessed as per mg of protein after 1 hr by scintillation counter in presence of 20 nM MPEP; conditions: tested as the 3H-labelled form; procedure, shortened: as §1
[17] = Equilibrium solubility of the compound […]; format: physicochemical
Procedure, shortened: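 Solubility was measured by a dried-DMSO rapid-throughput method.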

[18] = Intrinsic clearance in rat liver microsomes; format: ADME, Microsome; conditions: read-out: CLH
Procedure, shortened: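 Intrinsic clearance was determined in human or rat microsomes and expressed per min per mg protein.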

[19] = molecular target: Metabotropic glutamate receptor 5 (Rattus norvegicus) (UniProt P31424); test: Negative allosteric modulation of rat recombinant mGluR5 expressed in HEK293 cells expressing GLAST assessed as inhibition of ATP-induced intracellular Ca2+ level at 10 uM after 30 mins by FLIPR assay; format: functional, cell-based
Procedure, shortened: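 FLIPR intracellular Ca2+ readout in background GHEK cells (HEK293 with glutamate/aspartate transporter, lacking mGluR5), stimulated with 10 µM ATP; test compound at 10 µM to check off-target inhibition.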

[20] = molecular target: T1, Metabotropic glutamate receptor 5; conditions: HEK293, tested as the 3H-labelled form
[21] = molecular target: T1, Metabotropic glutamate receptor 5; conditions: HEK293, tested as the 3H-labelled form; remark: listed apart in the source
[22] = molecular target: T1, Metabotropic glutamate receptor 5; test: Displacement of [3H]MPEP from human mGluR5 expressed in HEK293 cell membranes expressing GLAST after 1 hr by scintillation counter
[23] = molecular target: T1, Metabotropic glutamate receptor 5; test: Displacement of [3H]AZD9272 from human mGluR5 expressed in HEK293 cell membranes expressing GLAST after 1 hr by scintillation counter
[24] = molecular target: Metabotropic glutamate receptor 5 (Rattus norvegicus, UniProt P31424); test: Displacement of [3H]AZD9272 from mGluR5 in Sprague-Dawley rat striatum by autoradiographic analysis
Procedure, shortened: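 Sections were cut from rat striatum (plates 13–16, 2 rats). They were incubated with 3 nM [3H]AZD9272 plus increasing concentrations of competitor. Nonspecific binding was defined with 10 µM MPEP. Bound label was read by autoradiography (mean, SD, n = 2).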

[25] = AUC (0 to 8 hrs) in Sprague-Dawley rat at 3 umol/kg, po; format: ADME, organism-based; design: time < 8 hr, dose 3 umol/kg, route oral; conditions: plasma; procedure, shortened: as §2

Row | Compound | IC50 [1] [nM] | Tmax [5] [h] | bioavailability [7] [%] | Kp [8] | Activity [10] [%] | Activity [11] [%] | Activity [12] [%] | inhibition [13] [%] | inhibition [14] [%] | Activity [15] [%] | solubility [17] [µM] | microsomal CLint [18] [µL/min/mg] | inhibition [19] | further results
1 | N#Cc1cc(F)cc(-c2nc(-c3ccc(F)cn3)no2)c1 | 7.6 | 4 | 56 | 1 | < 50 | < 50 | < 50 | < 50 | < 50 | < 50 | 4.2 (≈ 1.19 µg/mL) | 10 | inactive | Bmax [2]: 4.4 pmol; Bmax [3]: 5.3 pmol; Bmax [4]: 5.1 pmol; AUC [6]: 5.4 µM·h; Bmax [9]: 1550 fmol/mg; Bmax [16]: 5 pmol; T1/2 [20]: 3.45 min; T1/2 [21]: 7.85 min
2 | N#Cc1ccc(-c2noc(-c3cc(F)cc(C#N)c3)n2)nc1 | 13.4 | 3 | 46 | 1 | < 50 | < 50 | < 50 | < 50 | < 50 | < 50 | 16.1 (≈ 4.69 µg/mL) | 6 | inactive | Ki [22]: 28 nM; Ki [23]: 17.9 nM; IC50 [24]: 14.5 nM; AUC(0-t) at 8 h [25]: 3.6 µM·h
